This passage reports inhibition of growth, IC50 and Activity results from ChEMBL document CHEMBL4007381, “Synthesis, X-ray crystal structure and anti-tumor activity of calix[n]arene polyhydroxyamine derivatives” (Eur J Med Chem, 2016).

The test system of assay [1] is Raji. In words: Cytotoxicity against human Raji cells assessed as reduction in cell viability at 10 uM measured after 72 hrs by MTT assay relative to control. The format is functional. Conditions: read-out: GI. The procedure, abridged: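 Raji suspension cells were seeded at 1-5 × 10⁴/well and grown 24 h. They were treated at 10 µM for 72 h in triplicate wells. Read-out was MTT for 4 h, then solubilization in HCl/isopropanol/SDS overnight and OD at 550 nm, relative to control.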
(Tetrazolium assays rely on reduction of a dye to a coloured formazan, in cell work by metabolically active cells.)

Assay [2] concerns SK-OV-3. Nature of the assay: Cytotoxicity against human SKOV3 cells assessed as reduction in cell viability at 10 uM measured after 72 hrs by SRB assay relative to control. It counts as functional. The settings on record: SK-OV-3, 72 h, read-out: GI. The procedure, abridged: (§1)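 Adherent cells were seeded at 1-5 × 10⁴/well and grown 24 h at 37 °C in 5% CO₂. They were treated at a single 10 µM concentration for 72 h in triplicate wells. Read-out was SRB staining after TCA fixation, with dye dissolved in Tris base and OD read at 565 nm. Viability was expressed relative to control.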

For assay [3], the system named is MDA-MB-231. In words: Cytotoxicity against human MDA-MB-231 cells assessed as reduction in cell viability at 10 uM measured after 72 hrs by SRB assay relative to control. The format is functional. Conditions: MDA-MB-231, 72 h, read-out: GI. The procedure, abridged:
as §1

The subject of assay [4] is HeLa. In words: Cytotoxicity against human HeLa cells assessed as reduction in cell viability at 10 uM measured after 72 hrs by SRB assay relative to control. It counts as functional. The settings on record: read-out: GI. The procedure, abridged: as §1
Another assay relates to A549. In words: Cytotoxicity against human A549 cells assessed as reduction in cell viability at 10 uM measured after 72 hrs by SRB assay relative to control. The format is functional. Conditions: A549, 72 h, read-out: GI. The procedure, abridged: as §1
(In SRB staining, fixed cells bind dye roughly in proportion to their protein.)

Assay [5] deals with SW1990. Nature of the assay: Cytotoxicity against human SW1990 cells assessed as reduction in cell viability at 10 uM measured after 72 hrs by SRB assay relative to control. It counts as functional. Conditions: SW1990, 72 h, read-out: GI. The procedure, abridged: as §1
Assay [6] has as its system HeLa. In words: Cytotoxicity against human HeLa cells assessed as reduction in cell viability measured after 72 hrs by SRB assay. It counts as functional, cell-based. The procedure, abridged:
(§2)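 Adherent cells in log phase were seeded at 1-5 × 10⁴/well and grown 24 h at 37 °C in 5% CO₂. They were exposed to 10 concentrations for 72 h, three wells each, then fixed with TCA and stained with SRB. Bound dye was dissolved in Tris base and read at OD 565 nm. Survival was expressed relative to vehicle (100%). Means came from ≥3 independent experiments, and apparent IC50 was read from the dose-response curves.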

In assay [7] the test system is SW1990. In words: Cytotoxicity against human SW1990 cells assessed as reduction in cell viability measured after 72 hrs by SRB assay. It counts as functional, cell-based. Conditions: SW1990, 72 h. The procedure, abridged: as §2
For assay [8], the system named is Raji. Nature of the assay: Cytotoxicity against human Raji cells assessed as reduction in cell viability measured after 72 hrs by MTT assay. It counts as functional, cell-based. The procedure, abridged:
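Raji suspension cells (RPMI 1640, 10% FBS) were seeded at 1-5 × 10⁴/well and grown 24 h at 37 °C in 5% CO₂. They were exposed to 10 concentrations for 72 h in triplicate wells. MTT was added for 4 h, then HCl/isopropanol/SDS was added overnight, and OD was read at 550 nm. Data are means of ≥3 independent experiments, relative to vehicle, with apparent IC50 taken from the dose-response curves.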

Assay [9] concerns MDA-MB-231. Nature of the assay: Cytotoxicity against human MDA-MB-231 cells assessed as reduction in cell viability measured after 72 hrs by SRB assay. Conditions: MDA-MB-231, 72 h. It counts as functional, cell-based. The procedure, abridged:
as §2

Assay [10] has as its system SK-OV-3. In words: Cell cycle arrest in human SKOV3 cells assessed as accumulation at G0/G1 phase at 10 uM measured after 48 hrs by propidium iodide staining-based FACS analysis. It counts as functional. On the technique in general: In flow cytometry, cells or beads pass a laser one at a time.
Assay [11] deals with SK-OV-3. In words: Cytotoxicity against human SKOV3 cells assessed as reduction in cell viability measured after 72 hrs by SRB assay. The settings on record: SK-OV-3, 72 h. The format is functional, cell-based. The procedure, abridged:
as §2

In assay [12] the test system is SK-OV-3. Nature of the assay: Cell cycle arrest in human SKOV3 cells assessed as decrease in accumulation at S phase at 10 uM measured after 48 hrs by propidium iodide staining-based FACS analysis. The format is functional.
For assay [13], the system named is SK-OV-3. In words: Cell cycle arrest in human SKOV3 cells assessed as decrease in accumulation at G2/M phase at 10 uM measured after 48 hrs by propidium iodide staining-based FACS analysis. The format is functional.

SMILES strings stand for the structures. Active and inactive are the calls of the source. No cut-off for these calls is given here.

Take `O=C(COc1c2cccc1Cc1cccc(c1OCC(=O)NCCO)Cc1cccc(c1OCC(=O)NCCO)Cc1cccc(c1OCC(=O)NCCO)Cc1cccc(c1OCC(=O)NCCO)Cc1cccc(c1OCC(=O)NCCO)C2)NCCO`: the inhibition of growth at 10 µM is 18% in the assay with Raji [1]; 10% in the assay on SK-OV-3 [2]; 4% with MDA-MB-231 [3]; 6% in the assay with HeLa [4]; 7% in the assay with A549; 3% in the assay with SW1990 [5].

`CC(C)(C)c1cc2c(O)c(c1)Cc1cc(C(C)(C)C)cc(c1OCC(=O)N(CCO)CCO)Cc1cc(C(C)(C)C)cc(c1O)Cc1cc(C(C)(C)C)cc(c1OCC(=O)N(CCO)CCO)C2`: the inhibition of growth at 10 µM in the assay with Raji [1] was determined as 77%; in the assay on SK-OV-3 [2], 42%; with MDA-MB-231 [3], 95%; in the assay with HeLa [4] it was 95%; with A549 it was 16%; in the assay on SW1990 [5] it was 59%. The IC50 (in general, the concentration that gives 50% inhibition) was determined as 8.1 µM in the assay on HeLa [6], 11.3 µM with SW1990 [7], 11.2 µM in the assay with Raji [8] and 5.2 µM in the assay on MDA-MB-231 [9].

As to `O=C(COc1c2cccc1Cc1cccc(c1O)Cc1cccc(c1OCC(=O)NCCO)Cc1cccc(c1O)C2)NCCO`, the inhibition of growth at 10 µM in the assay with Raji [1] was determined as 29%; in the assay with SK-OV-3 [2], 86%; in the assay on MDA-MB-231 [3], 57%; with HeLa [4], 46%; with A549 it was 13%; with SW1990 [5] it was 10%. Besides, the outcome with SK-OV-3 [10], in the assay with SK-OV-3 [12] and in the assay on SK-OV-3 [13] was Active. Also, the IC50 in the assay on SK-OV-3 [11] came to 2.3 µM; with MDA-MB-231 [9] it was 1.6 µM.

For the compound `CC(C)(C)c1cc2c(OCC(=O)NCCO)c(c1)Cc1cc(C(C)(C)C)cc(c1OCC(=O)NCCO)Cc1cc(C(C)(C)C)cc(c1OCC(=O)NCCO)Cc1cc(C(C)(C)C)cc(c1OCC(=O)NCCO)Cc1cc(C(C)(C)C)cc(c1OCC(=O)NCCO)Cc1cc(C(C)(C)C)cc(c1OCC(=O)NCCO)Cc1cc(C(C)(C)C)cc(c1OCC(=O)NCCO)Cc1cc(C(C)(C)C)cc(c1OCC(=O)NCCO)C2`, the inhibition of growth at 10 µM in the assay on Raji [1] came out at 24%; in the assay on SK-OV-3 [2], 26%; with MDA-MB-231 [3], 12%; in the assay with HeLa [4], 23%; in the assay on A549, 8%; in the assay on SW1990 [5] it was 5%.

For `O=C(COc1c2cccc1Cc1cccc(c1OCC(=O)N(CCO)CCO)Cc1cccc(c1OCC(=O)N(CCO)CCO)Cc1cccc(c1OCC(=O)N(CCO)CCO)Cc1cccc(c1OCC(=O)N(CCO)CCO)Cc1cccc(c1OCC(=O)N(CCO)CCO)Cc1cccc(c1OCC(=O)N(CCO)CCO)Cc1cccc(c1OCC(=O)N(CCO)CCO)C2)N(CCO)CCO`, the inhibition of growth at 10 µM was found to be 11% in the assay on Raji [1]; 25% in the assay on SK-OV-3 [2]; 13% in the assay on MDA-MB-231 [3]; 18% in the assay on HeLa [4]; 6% in the assay on A549; 2% with SW1990 [5].

`CC(C)(C)c1cc2c(OCC(=O)N(CCO)CCO)c(c1)Cc1cc(C(C)(C)C)cc(c1OCC(=O)N(CCO)CCO)Cc1cc(C(C)(C)C)cc(c1OCC(=O)N(CCO)CCO)Cc1cc(C(C)(C)C)cc(c1OCC(=O)N(CCO)CCO)Cc1cc(C(C)(C)C)cc(c1OCC(=O)N(CCO)CCO)Cc1cc(C(C)(C)C)cc(c1OCC(=O)N(CCO)CCO)Cc1cc(C(C)(C)C)cc(c1OCC(=O)N(CCO)CCO)Cc1cc(C(C)(C)C)cc(c1OCC(=O)N(CCO)CCO)C2`: the inhibition of growth at 10 µM in the assay with Raji [1] stood at 11%; in the assay on SK-OV-3 [2] it was 25%; in the assay with MDA-MB-231 [3], 11%; in the assay on HeLa [4] it was 10%; in the assay on A549, 0%; in the assay on SW1990 [5] it was 5%.

Turning to `CC(C)(C)c1cc2c(OCC(=O)NCCO)c(c1)Cc1cc(C(C)(C)C)cc(c1OCC(=O)NCCO)Cc1cc(C(C)(C)C)cc(c1OCC(=O)NCCO)Cc1cc(C(C)(C)C)cc(c1OCC(=O)NCCO)Cc1cc(C(C)(C)C)cc(c1OCC(=O)NCCO)Cc1cc(C(C)(C)C)cc(c1OCC(=O)NCCO)C2`, the inhibition of growth at 10 µM in the assay with Raji [1] was 38%; in the assay with SK-OV-3 [2], 24%; in the assay on MDA-MB-231 [3] it was 12%; in the assay with HeLa [4] it was 40%; with A549, 7%; with SW1990 [5], 4%.

Consider `O=C(COc1c2cccc1Cc1cccc(c1OCC(=O)N(CCO)CCO)Cc1cccc(c1OCC(=O)N(CCO)CCO)Cc1cccc(c1OCC(=O)N(CCO)CCO)Cc1cccc(c1OCC(=O)N(CCO)CCO)Cc1cccc(c1OCC(=O)N(CCO)CCO)C2)N(CCO)CCO`, for which the inhibition of growth at 10 µM in the assay with Raji [1] stood at 6%; in the assay with SK-OV-3 [2], 19%; in the assay with MDA-MB-231 [3], 22%; in the assay with HeLa [4] it was 9%; in the assay on A549, 5%; in the assay on SW1990 [5], 0%.

Consider `O=C(COc1c2cccc1Cc1cccc(c1OCC(=O)NCCO)Cc1cccc(c1OCC(=O)NCCO)Cc1cccc(c1OCC(=O)NCCO)Cc1cccc(c1OCC(=O)NCCO)Cc1cccc(c1OCC(=O)NCCO)Cc1cccc(c1OCC(=O)NCCO)Cc1cccc(c1OCC(=O)NCCO)C2)NCCO`, for which the inhibition of growth at 10 µM turned out to be 7% in the assay with Raji [1]; 1% with SK-OV-3 [2]; 27% in the assay on MDA-MB-231 [3]; 32% in the assay with HeLa [4]; 2% in the assay on A549; 4% in the assay on SW1990 [5].

`CC(C)(C)c1cc2c(OCC(=O)N(CCO)CCO)c(c1)Cc1cc(C(C)(C)C)cc(c1OCC(=O)N(CCO)CCO)Cc1cc(C(C)(C)C)cc(c1OCC(=O)N(CCO)CCO)Cc1cc(C(C)(C)C)cc(c1OCC(=O)N(CCO)CCO)Cc1cc(C(C)(C)C)cc(c1OCC(=O)N(CCO)CCO)Cc1cc(C(C)(C)C)cc(c1OCC(=O)N(CCO)CCO)C2`: the inhibition of growth at 10 µM with Raji [1] came out at 14%; in the assay on SK-OV-3 [2], 26%; with MDA-MB-231 [3], 0%; with HeLa [4] it was 0%; in the assay with A549 it was 0%; with SW1990 [5] it was 26%.

Take `O=C(COc1c2cccc1Cc1cccc(c1O)Cc1cccc(c1OCC(=O)N(CCO)CCO)Cc1cccc(c1O)C2)N(CCO)CCO`: the inhibition of growth at 10 µM stood at 34% in the assay on Raji [1]; 34% in the assay with SK-OV-3 [2]; 22% in the assay with MDA-MB-231 [3]; 38% in the assay on HeLa [4]; 7% with A549; 4% with SW1990 [5].
